# Experimental data from different studies.
# Compare with care: the assays were run in different laboratories.
# Target: Tyrosine-protein kinase CSK (CSK, Homo sapiens, UniProt P41240)
SMILES,effect on,action,method,cells,concentration,measurement,result
Cc1cnc(NC2CCOCC2)nc1-n1cnc(C(=O)NC(CN)c2cc(F)cc(Cl)c2)c1 (centres unmarked),enzyme activity,inhibitor,radiometric,,1 µM,remaining activity,110%
CNC(=O)c1cc(Oc2ccc(NC(=O)Nc3ccc(Cl)c(C(F)(F)F)c3)cc2)ccn1,enzyme activity,inhibitor,,,10 µM,inhibition,22%
CNC(=O)Nc1ccc2c(c1)[C@@]1(CC2)OC(=O)N(CC(=O)N(Cc2ccc(F)cc2)[C@@H](C)C(F)(F)F)C1=O,cell-free assay,,competition with immobilised ligand,,1 µM,remaining binding,100%
Cc1ccc(Nc2nccc(N(C)c3ccc4c(C)n(C)nc4c3)n2)cc1S(N)(=O)=O,enzyme activity,inhibitor,,,10 µM,inhibition,24%
O=C(Nc1cnn(-c2csc(C(=O)NC3COC3)c2)c1)Nc1ccccc1Cl,enzyme activity,inhibitor,,,5 µM,remaining activity,99.2%
Nc1nc(NC2CCCCC2)sc1C(=O)c1ccccc1,enzyme activity,inhibitor,,,10 µM,remaining activity,95%
CNC(=O)c1ccc(Nc2ncc(C(F)(F)F)c(NCc3nccnc3N(C)S(C)(=O)=O)n2)cc1,cell-free assay,,competition with immobilised ligand,,0.1 µM,remaining binding,100%
FC(F)c1nc2ccccc2n1-c1nc(N2CCOCC2)nc(N2CCOCC2)n1,enzyme activity,inhibitor,,,10 µM,remaining activity,84%
O=C1Nc2ccc(Cl)cc2C1=Cc1cc(Cl)c(O)c(Cl)c1,enzyme activity,inhibitor,,,0.5 µM,remaining activity,85%
CC(=O)N1CCC(c2ccc(C(=O)NC(=N)N)cc2C(F)(F)F)CC1,cell-free assay,,competition with immobilised ligand,,1 µM,remaining binding,100%
N#CCCc1ccc2c(c1)-c1[nH]c3ccc([N+](=O)[O-])cc3c1CC(=O)N2,cell-free assay,,,,0.5 µM,remaining signal,96.3%
Cc1cc(NC(=O)c2cccc3cc(-c4cccc5[nH]nc(N)c45)ccc23)ccc1F,enzyme activity,inhibitor,,,0.1 µM,activity vs control,97%
FC(F)(F)Oc1cccc(-c2cnc3ccc(-c4ccncc4)nn23)c1,enzyme activity,inhibitor,radiometric,,1 µM,activity vs control,97%
Cc1ccc(NC(=O)c2ccc(C)c(C(F)(F)F)c2)cc1C#Cc1nn(C2CCC(O)CC2)c2ncnc(N)c12 (centres unmarked),cell-free assay,inhibitor,,,10 µM,remaining signal,-1%
CN(C)C(=O)Cn1cc(-c2nc([C@@](C)(c3ccc(-c4cnc(N)nc4)cc3)C3CC3)no2)cn1,cell-free assay,,competition with immobilised ligand,,1 µM,remaining binding,100%
CCN1CCN(Cc2ccc(NC(=O)c3ccc(C)c(Oc4ccnc5[nH]ccc45)c3)cc2C(F)(F)F)CC1,target engagement in cells,inhibitor,chemoproteomics,A-375,0.5 µM,inhibition,-14.9%
Cc1nc(Cc2cccc(C(F)(F)F)c2)sc1-c1ccc(C(N)=O)nc1,cell-free assay,,competition with immobilised ligand,,1 µM,remaining binding,88%
COc1cc(Cl)c(C(=O)N[C@@H](CN[C@H]2CC[C@@H](N)CC2)Cc2ccc(C#N)cc2)cc1-c1ccc(CN[C@H](C)c2ccc(C)cc2)o1,enzyme activity,inhibitor,,,1 µM,remaining activity,99%
Cc1nc(N2CC[C@@H](O)C2)ncc1-c1cc(C(F)(F)F)cc2[nH]ncc12,cell-free assay,,competition with immobilised ligand,,1 µM,remaining binding,100%
O=C1c2ccccc2-c2n[nH]c3cccc1c23,enzyme activity,inhibitor,,,0.5 µM,activity vs control,95.6%
COc1cc(Nc2cnc(C#N)c(O[C@H](C)CN(C)C)n2)ncc1-c1cnn(C)c1,enzyme activity,inhibitor,radiometric,,1 µM,remaining activity,83%
Oc1cccc(-c2nc(N3CCOCC3)c3oc4ncccc4c3n2)c1,enzyme activity,inhibitor,,,10 µM,remaining activity,101%
CS(=O)(=O)CCNCc1ccc(-c2ccc3ncnc(Nc4ccc(OCc5cccc(F)c5)c(Cl)c4)c3c2)o1,enzyme activity,inhibitor,,,0.5 µM,remaining activity,106%
Cn1cc(Cl)c2c(Oc3c(F)cc(Nc4cc(Cl)nc(N)n4)cc3F)ccnc21,cell-free assay,,competition with immobilised ligand,,0.1 µM,remaining binding,100%
Cc1ccc(C(=O)Nc2ccc(CN3CCN(C)CC3)c(C(F)(F)F)c2)cc1C#Cc1cnc2cccnn12,enzyme activity,inhibitor,,,23.5 nM,remaining activity,15%
CN1CC(Oc2cnc(C#N)cc2-c2ccn3nc(NC(=O)C4CC4)cc3c2)C1,enzyme activity,inhibitor,,,1 µM,inhibition,-11%
COc1cc2ncnc(Nc3ccc(Oc4ccccc4)cc3C)c2cc1OC,enzyme activity,inhibitor,,,1 µM,inhibition,91%
CCCOc1ccc([C@@H]2[C@@H](C(=O)O)[C@H](c3ccc4c(c3)OCO4)CN2CC(=O)Nc2c(CC)cccc2CC)cc1,cell-free assay,,competition with immobilised ligand,,1 µM,remaining binding,91%
CCN(CC)CCNC(=O)c1c(C)[nH]c(/C=C2\C(=O)Nc3ccc(F)cc32)c1C,enzyme activity,inhibitor,,,10 µM,inhibition,10%
CN(c1ncccc1CNc1nc(Nc2ccc3c(c2)CC(=O)N3)ncc1C(F)(F)F)S(C)(=O)=O,enzyme activity,inhibitor,,,1 µM,inhibition,29.1%
CC(C)(C)c1nc2c(s1)c1nc(N)ncc1c1ccc(NS(=O)(=O)c3c(F)cccc3F)c(F)c12,enzyme activity,inhibitor,radiometric,,1 µM,remaining activity,87%
O=C(CSc1nc2nccnc2c(=O)n1CCc1ccccc1)Nc1nccs1,enzyme activity,inhibitor,,,10 µM,inhibition,6%
